Test results from ChEMBL document CHEMBL1132168, “Cycloalkanecarboxylic esters derived from lysergol, dihydrolysergol-I, and elymoclavine as partial agonists and antagonists at rat 5-HT2A receptors: pharmacological evidence that the indolo[4,3-fg]quinoline system of the ergolines is responsible for high 5-HT2A receptor affinity” (J Med Chem, 1999).
Where “and” joins values, the source holds several entries; their conditions need not be identical. Identical values can stand only once.

Legend:
[1] = target: T1, Adrenergic receptor alpha-1 (Rattus norvegicus, UniProt P15823+P23944+P43140); experiment: Ability to block alpha-1 adrenergic receptor-mediated contractions of rat aorta.; assay type: functional
T1 sequence (P15823 whole entry): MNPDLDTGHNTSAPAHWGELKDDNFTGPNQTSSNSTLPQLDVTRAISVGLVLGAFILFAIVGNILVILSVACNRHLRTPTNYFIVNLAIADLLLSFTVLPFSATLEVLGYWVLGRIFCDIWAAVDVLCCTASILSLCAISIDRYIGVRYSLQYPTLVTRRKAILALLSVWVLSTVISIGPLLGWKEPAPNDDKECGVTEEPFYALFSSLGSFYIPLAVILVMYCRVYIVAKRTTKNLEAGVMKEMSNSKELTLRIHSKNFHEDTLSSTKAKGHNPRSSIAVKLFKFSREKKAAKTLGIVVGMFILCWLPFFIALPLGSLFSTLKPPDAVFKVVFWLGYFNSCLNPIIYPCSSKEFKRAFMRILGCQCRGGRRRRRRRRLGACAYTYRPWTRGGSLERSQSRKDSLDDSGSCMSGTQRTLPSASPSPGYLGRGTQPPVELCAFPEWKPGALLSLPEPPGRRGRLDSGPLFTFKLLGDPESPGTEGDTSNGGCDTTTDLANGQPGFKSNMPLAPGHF
T1 sequence (P23944 whole entry): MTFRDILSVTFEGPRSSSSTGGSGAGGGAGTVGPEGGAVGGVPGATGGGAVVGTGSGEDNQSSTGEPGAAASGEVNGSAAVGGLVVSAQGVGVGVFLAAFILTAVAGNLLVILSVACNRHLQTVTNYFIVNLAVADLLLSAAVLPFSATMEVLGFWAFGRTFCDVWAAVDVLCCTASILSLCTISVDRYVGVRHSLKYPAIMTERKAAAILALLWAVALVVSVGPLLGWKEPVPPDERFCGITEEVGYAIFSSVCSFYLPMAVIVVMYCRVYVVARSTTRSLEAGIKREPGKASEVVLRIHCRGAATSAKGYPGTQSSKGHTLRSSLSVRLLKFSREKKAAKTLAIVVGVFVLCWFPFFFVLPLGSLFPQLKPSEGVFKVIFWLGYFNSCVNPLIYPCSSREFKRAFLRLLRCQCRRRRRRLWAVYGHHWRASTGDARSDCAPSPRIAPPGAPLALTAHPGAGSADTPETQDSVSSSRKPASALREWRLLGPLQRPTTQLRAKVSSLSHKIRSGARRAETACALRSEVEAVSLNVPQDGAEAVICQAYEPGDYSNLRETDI
T1 sequence (P43140 whole entry): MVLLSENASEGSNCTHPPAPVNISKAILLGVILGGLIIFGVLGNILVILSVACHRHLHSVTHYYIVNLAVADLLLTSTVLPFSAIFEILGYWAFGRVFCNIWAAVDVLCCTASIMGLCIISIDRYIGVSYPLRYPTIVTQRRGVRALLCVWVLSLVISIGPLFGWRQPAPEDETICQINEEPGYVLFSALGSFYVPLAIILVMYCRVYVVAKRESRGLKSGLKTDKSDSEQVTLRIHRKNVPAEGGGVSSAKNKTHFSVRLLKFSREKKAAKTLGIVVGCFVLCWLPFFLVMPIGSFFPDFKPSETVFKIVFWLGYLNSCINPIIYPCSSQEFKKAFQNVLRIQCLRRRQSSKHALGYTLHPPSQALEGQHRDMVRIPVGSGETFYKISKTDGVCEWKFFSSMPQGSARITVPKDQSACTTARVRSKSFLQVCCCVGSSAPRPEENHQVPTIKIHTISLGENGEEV
Summary of the method: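 Endothelium-denuded rat thoracic aorta rings (4–6 mm) in modified Krebs-Henseleit, 37 °C, 95% O2/5% CO2, with (R,S)-propranolol 1 μM. Resting force 20 mN. During 140 min equilibration, rings were stimulated twice with (R)-phenylephrine 100 nM. Two cumulative phenylephrine contraction curves were run, without and then with antagonist added 30 min before.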

[2] = target: 5-hydroxytryptamine receptor 2A (Rattus norvegicus) (UniProt P14842); experiment: Relative potency towards 5-HT2A receptor of rat tail artery; assay type: functional, tissue-based
Summary of the method: (§1)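 Endothelium-denuded rat caudal artery segments, resting force 5 mN, with prazosin 30 nM and cocaine 6 μM present. Two cumulative curves were run on each segment 60 min apart: first 5-HT, then the test agonist. pKP was taken from a Kenakin plot of equieffective 5-HT and agonist concentrations. Mean ± SEM from n segments, ≥2 animals.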

[3] = Specificity towards 5-HT2A receptor to that of alpha-1 adrenoceptor.; assay type: functional
[4] = target: 5-hydroxytryptamine receptor 2A (Rattus norvegicus) (UniProt P14842); experiment: Effectiveness in blocking 5-HT2A receptor-mediated contractions of rat tail artery; assay type: functional, tissue-based
Summary of the method: (§2)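 Endothelium-denuded rat ventral caudal artery segments (4–5 mm), isometric, resting force 5 mN. Segments were primed once with 5-HT 1 μM during 120 min equilibration. Prazosin 30 nM and cocaine 6 μM were present throughout. Two cumulative 5-HT curves were run 60 min apart, the second after 30–60 min with antagonist. pKP by Marano–Kaumann; pA2 by Schild or as apparent pA2. Mean ± SEM, n segments, ≥2 animals.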

[5] = target: T2, 5-hydroxytryptamine receptor 2A (Rattus norvegicus, UniProt P14842); experiment: Partial agonism at 5-HT2A receptor was evaluated in presence of ketanserin (3-10 nM) in isolated rat tail artery; assay type: functional, tissue-based; details: read-out: pA2 (converted)
Summary of the method: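 Rat caudal artery, endothelium removed, with prazosin 30 nM and cocaine 6 μM present. A 5-HT curve was followed after 60 min by a cumulative agonist curve, with ketanserin 3 nM added 30 min beforehand. The rightward shift was compared with that in control segments run without ketanserin.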

[6] = target: 5-hydroxytryptamine receptor 2A (Rattus norvegicus) (UniProt P14842); experiment: Intrinsic activity towards 5-HT2A receptor of rat tail artery; assay type: functional, tissue-based; summary of the method: as §1
[7] = target: T2, 5-hydroxytryptamine receptor 2A; experiment: Blocking 5-HT2A receptor-mediated contractions of rat tail artery; assay type: functional, tissue-based; details: read-out: pA2 (converted); summary of the method: as §2
[8] = Specificity of compound towards 5-HT2A receptor to that of 5-HT1B receptor; assay type: functional
[9] = target: 5-hydroxytryptamine receptor 1B (Homo sapiens, UniProt P28222); experiment: Affinity of compound towards 5-hydroxytryptamine 1B receptor in isolated guinea-pig iliac artery; assay type: functional, tissue-based, Cavia porcellus; details: target entry is the homologue from another species; read-out: pA2 (converted)
Summary of the method: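 Iliac artery segments (1–2 mm), resting force 5 mN. Krebs-Henseleit contained ketanserin 1 μM, mepyramine 0.3 μM, cimetidine 30 μM and cocaine 30 μM. […] Two 5-HT curves were run 80 min apart, the second after 45 min with compound.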

[10] = target: 5-hydroxytryptamine receptor 2A (Rattus norvegicus) (UniProt P14842); details: Tail
[11] = target: T2, 5-hydroxytryptamine receptor 2A; experiment: Effectiveness of compound in blocking 5-hydroxytryptamine 2A receptor-mediated contractions of rat tail artery; assay type: functional, tissue-based; details: read-out: pA2 (converted); summary of the method: as §2

Sequence of 5-hydroxytryptamine receptor 1B (P28222 whole entry): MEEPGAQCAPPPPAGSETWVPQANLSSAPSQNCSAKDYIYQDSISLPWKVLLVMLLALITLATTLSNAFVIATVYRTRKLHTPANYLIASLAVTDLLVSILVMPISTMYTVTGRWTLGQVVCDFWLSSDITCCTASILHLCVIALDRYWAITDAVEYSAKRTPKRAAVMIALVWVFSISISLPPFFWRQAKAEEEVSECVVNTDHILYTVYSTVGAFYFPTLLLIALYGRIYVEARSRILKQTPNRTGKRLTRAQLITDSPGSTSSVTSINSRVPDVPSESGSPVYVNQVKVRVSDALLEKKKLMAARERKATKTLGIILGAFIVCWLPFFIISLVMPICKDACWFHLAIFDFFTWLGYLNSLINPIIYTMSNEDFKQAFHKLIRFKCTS
T2 sequence (P14842 whole entry): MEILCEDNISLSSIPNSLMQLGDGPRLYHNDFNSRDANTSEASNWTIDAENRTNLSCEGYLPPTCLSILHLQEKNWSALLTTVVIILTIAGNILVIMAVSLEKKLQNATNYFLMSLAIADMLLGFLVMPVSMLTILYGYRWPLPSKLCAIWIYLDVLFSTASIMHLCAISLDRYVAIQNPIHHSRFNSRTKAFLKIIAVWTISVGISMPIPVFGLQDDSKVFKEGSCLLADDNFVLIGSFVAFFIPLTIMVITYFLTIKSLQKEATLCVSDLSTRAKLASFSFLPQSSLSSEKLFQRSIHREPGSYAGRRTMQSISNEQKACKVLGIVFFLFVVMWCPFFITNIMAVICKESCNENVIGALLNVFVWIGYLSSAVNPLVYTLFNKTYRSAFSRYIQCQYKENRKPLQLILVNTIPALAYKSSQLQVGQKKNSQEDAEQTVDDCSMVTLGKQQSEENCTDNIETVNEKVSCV
Sequence of 5-hydroxytryptamine receptor 2A (Rattus norvegicus) (P14842 whole entry): as above

CN1C[C@H](COC(=O)C2CCCCCC2)C=C2c3cccc4[nH]cc(c34)C[C@H]21.O=C(O)/C=C\C(=O)O
pA2 [1]: 4.73
Relative potency [2]: 14%
Specificity [3]: 95
pKp [4]: 6.71 and 6.35
Kb [5]: 0.776 nM
Intrinsic activity [6]: 0.18

CC(C)n1cc2c3c(cccc31)C1=C[C@@H](CO)CN(C)[C@@H]1C2.O=C(O)/C=C\C(=O)O
pA2 [1]: 6.05
Kb [7]: 0.708 nM
Specificity [8]: 295
Specificity [3]: 1260
Kb [9]: 209 nM

CN1C[C@H](COC(=O)C2CCCCC2)C=C2c3cccc4[nH]cc(c34)C[C@H]21.O=C(O)/C=C\C(=O)O
pA2 [1]: 5.05
Relative potency [2]: 49%
Specificity [3]: 68
pKp [10]: 6.88
pKp [4]: 6.92
Kb [5]: 0.661 nM
Intrinsic activity [6]: 0.18

CC(C)n1cc2c3c(cccc31)[C@H]1C=C(CO)CN(C)[C@@H]1C2.O=C(O)/C=C\C(=O)O
pA2 [1]: 5.69
Kb [7]: 0.724 nM
Specificity [8]: 1180
Specificity [3]: 2820
Kb [9]: 851 nM

CC(C)n1cc2c3c(cccc31)[C@H]1C[C@@H](COC(=O)C3CC3)CN(C)[C@@H]1C2.O=C(O)/C=C\C(=O)O
pA2 [1]: 5.55
Kb [11]: 6.03 nM
Specificity [3]: 468

CC(C)n1cc2c3c(cccc31)C1=C[C@@H](COC(=O)C3CCCCCC3)CN(C)[C@@H]1C2.O=C(O)/C=C\C(=O)O
pA2 [1]: 4.93
Kb [11]: 17.8 nM
Specificity [3]: 661

CC(C)n1cc2c3c(cccc31)[C@H]1C[C@@H](CO)CN(C)[C@@H]1C2.O=C(O)/C=C\C(=O)O
pA2 [1]: 6.12
Kb [7]: 3.16 nM
Specificity [8]: 589
Specificity [3]: 240
Kb [9]: 1860 nM
